This is an account of results in ChEMBL document CHEMBL3227986, “Design of species- or isozyme-specific enzyme inhibitors. 1. Effect of thymidine substituents on affinity for the thymidine site of hamster cytoplasmic thymidine kinase” (J Med Chem, 1979).

Assay [1] has as its target T1, Thymidine kinase, cytosolic (Cricetulus griseus) (UniProt P09768).
T1 sequence (whole entry): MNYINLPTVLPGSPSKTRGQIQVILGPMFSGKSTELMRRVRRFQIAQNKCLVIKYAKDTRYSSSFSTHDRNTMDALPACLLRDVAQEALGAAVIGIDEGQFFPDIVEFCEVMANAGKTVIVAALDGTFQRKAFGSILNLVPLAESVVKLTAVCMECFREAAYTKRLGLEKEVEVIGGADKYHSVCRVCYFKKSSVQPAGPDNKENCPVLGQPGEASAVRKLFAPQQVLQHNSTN
Nature of the assay: Activity at thymidine kinase in BHK21 (C13) cells at 400 uM after 30 mins relative to thymidine. The class given is cell-based. As to conditions: Mesocricetus auratus. In a few lines: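 Radiolabeled thymidine or 2'-deoxyuridine derivatives tested as substrates: 40 μL BHK21(C13) 100000g supernatant, Tris-HCl 0.05 M pH 8.0, ATP 5 mM, MgCl2 2.5 mM, no thymidine, 30 min at 37 °C. Products separated by paper electrophoresis in 0.05 M triethylammonium bicarbonate pH 7.6; radioactivity counted in the TMP region.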

Assay [2] concerns the target T1, Thymidine kinase, cytosolic (Cricetulus griseus). Nature of the assay: Inhibition of thymidine kinase in BHK21 (C13) cells using [14C]thymidine at 200 uM after 10 mins by liquid scintillation spectrometer analysis relative to control in presence of Mg2+. The class given is cell-based. As to conditions: Mesocricetus auratus.
The target is the same in assay [3]. Nature of the assay: Inhibition of thymidine kinase in BHK21 (C13) cells using thymidine as substrate assessed as formation of TMP at 15.5 mM. Type of assay: cell-based. As to conditions: Mesocricetus auratus. In outline:
(§1)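 BHK21(C13) 100000g supernatant in Tris-HCl 0.05 M pH 8.0, ATP 5 mM, MgCl2 2.5 mM, [14C]thymidine 3.6 μM, 10 min at 37 °C. Reaction stopped by boiling; [14C]TMP bound to DEAE-cellulose disks and counted by liquid scintillation, corrected for unincubated blanks.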

Assay [4] has the same target. The assay can be described thus: Inhibition of thymidine kinase in BHK21 (C13) cells using thymidine as substrate assessed as formation of TMP at 7.8 mM. Type of assay: cell-based. As to conditions: Mesocricetus auratus. In a few lines:
as §1

The target in assay [5] is T2, Thymidine kinase 2, mitochondrial (Homo sapiens) (UniProt O00142).
T2 sequence (whole entry): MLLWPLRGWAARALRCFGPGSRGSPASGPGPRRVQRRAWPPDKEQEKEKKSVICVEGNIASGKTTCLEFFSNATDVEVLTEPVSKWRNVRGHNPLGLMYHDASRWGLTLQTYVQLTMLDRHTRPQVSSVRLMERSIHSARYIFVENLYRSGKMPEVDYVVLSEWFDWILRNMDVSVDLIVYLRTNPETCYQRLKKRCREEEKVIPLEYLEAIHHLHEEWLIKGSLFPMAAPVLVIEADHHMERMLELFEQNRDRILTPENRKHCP
Nature of the assay: Inhibition of human mitochondrial thymidine kinase using [14C]thymidine at 0.19 mM after 10 mins by liquid scintillation spectrometer analysis relative to control in presence of Mg2+.

The target in assay [6] is T1, Thymidine kinase, cytosolic (Cricetulus griseus). Nature of the assay: Inhibition of thymidine kinase in BHK21 (C13) cells using thymidine as substrate assessed as formation of TMP at 6.8 mM. Type of assay: cell-based. As to conditions: Mesocricetus auratus. In outline:
as §1

Assay [7] has the same target. The assay can be described thus: Inhibition of thymidine kinase in BHK21 (C13) cells using thymidine as substrate assessed as formation of TMP at 3.4 mM. The class given is cell-based. As to conditions: Mesocricetus auratus. In a few lines: as §1
Assay [8] has the same target. Nature of the assay: Inhibition of thymidine kinase in BHK21 (C13) cells using thymidine as substrate assessed as formation of TMP at 1.4 mM. The class given is cell-based. As to conditions: Mesocricetus auratus. In a few lines: as §1
Assay [9] shares this target. The assay can be described thus: Inhibition of thymidine kinase in BHK21 (C13) cells using thymidine as substrate assessed as formation of TMP at 0.28 mM. Type of assay: cell-based. As to conditions: Mesocricetus auratus. In a few lines:
as §1

For assay [10] the target is unchanged. The assay can be described thus: Inhibition of thymidine kinase in BHK21 (C13) cells using thymidine as substrate assessed as formation of TMP at 0.74 mM. Type of assay: cell-based. As to conditions: Mesocricetus auratus. In a few lines: as §1
The target is the same in assay [11]. The assay can be described thus: Inhibition of thymidine kinase in BHK21 (C13) cells using thymidine as substrate assessed as formation of TMP at […]. As to conditions: Mesocricetus auratus. The class given is cell-based.
Assay [12] has the same target. The assay can be described thus: Inhibition of thymidine kinase in BHK21 (C13) cells using thymidine as substrate assessed as formation of TMP at 10 mM. The class given is cell-based. As to conditions: Mesocricetus auratus. In a few lines: as §1
Assay [13] shares this target. Nature of the assay: Inhibition of thymidine kinase in BHK21 (C13) cells using thymidine as substrate assessed as formation of TMP at 5 mM. Type of assay: cell-based. As to conditions: Mesocricetus auratus. In outline: as §1
The target is the same in assay [14]. The assay can be described thus: Inhibition of thymidine kinase in BHK21 (C13) cells using [14C]thymidine after 10 mins by liquid scintillation spectrometer analysis relative to control in presence of Mg2+. Type of assay: cell-based. As to conditions: Mesocricetus auratus. In outline: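 BHK21(C13) high-speed supernatant, 10 min at 37 °C, [14C]TMP on DEAE-cellulose disks, scintillation counting. Phosphate donors (nucleoside triphosphates 5 mM, giving 2.5 mM Mg2+ triphosphates) tested with 14.4 μM [14C]thymidine. Inhibitor assays used 0.19 mM [14C]thymidine: 5-iodo nucleosides at 0.19 mM with saturating Mg2+-ATP, or dCTP 5 mM with ATP 5 mM and MgCl2 7.5 mM.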

For assay [15], the target named is T3, Thymidine kinase, cytosolic (Homo sapiens) (UniProt P04183).
T3 sequence (whole entry): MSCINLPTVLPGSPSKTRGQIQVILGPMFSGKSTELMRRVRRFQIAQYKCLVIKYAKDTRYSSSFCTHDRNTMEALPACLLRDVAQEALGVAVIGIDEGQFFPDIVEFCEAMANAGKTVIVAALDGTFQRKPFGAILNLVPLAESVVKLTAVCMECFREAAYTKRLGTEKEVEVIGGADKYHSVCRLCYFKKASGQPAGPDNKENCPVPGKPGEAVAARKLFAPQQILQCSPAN
Nature of the assay: Inhibition of human cytoplasmic thymidine kinase using [14C]thymidine after 10 mins by liquid scintillation spectrometer analysis relative to control in presence of Mg2+.

In assay [16] the target is T2, Thymidine kinase 2, mitochondrial (Homo sapiens). The assay can be described thus: Inhibition of human mitochondrial thymidine kinase using [14C]thymidine after 10 mins by liquid scintillation spectrometer analysis relative to control in presence of Mg2+.
Assay [17] addresses T1, Thymidine kinase, cytosolic (Cricetulus griseus). The assay can be described thus: Inhibition of thymidine kinase in BHK21 (C13) cells using thymidine as substrate assessed as formation of TMP at 0.2 mM. Type of assay: cell-based. As to conditions: Mesocricetus auratus. In a few lines:
as §1

Assay [18] has the same target. Nature of the assay: Inhibition of thymidine kinase in BHK21 (C13) cells using thymidine as substrate assessed as formation of TMP at 0.1 mM. The class given is cell-based. As to conditions: Mesocricetus auratus. In a few lines:
as §1

Active and inactive are the calls of the source. The calls are words filed in the database; no cut-off is given here.

In the case of `CC(=O)NCC(O)[C@H]1O[C@@H](n2cc(C)c(=O)[nH]c2=O)C[C@@H]1O` (stereo in doubt; [14C]4b), the result in assay [1] was inactive.
As a reminder, the inhibition is the relative decrease from the control value, in per cent. Take `CC(=O)Nc1cn([C@H]2C[C@H](O)[C@@H](COP(=O)(O)OP(=O)(O)OP(=O)(O)O)O2)c(=O)[nH]c1=O`: the inhibition entry in assay [2] is “Active”.
On to `CCCn1c(=O)ccn([C@H]2C[C@H](O)[C@@H](CO)O2)c1=O`, for which the values for the inhibition in assay [3] and in [4] were 36% and 18%, respectively.
As for `O=c1[nH]c(=O)n([C@H]2C[C@H](O)[C@@H](CO)O2)cc1I`, in assay [5], the inhibition is 31%.
With `CCNc1cn([C@H]2C[C@H](O)[C@@H](CO)O2)c(=O)[nH]c1=O`, the inhibition was 25% in [6] and 13% in assay [7].
Take `CCS[C@H]1C[C@H](n2cc(C)c(=O)[nH]c2=O)O[C@@H]1CO`: the inhibition in assay [8] was 60%; in assay [9], 31%.
Consider `CCNc1cn([C@H]2C[C@H](O)[C@@H](COP(=O)(O)OP(=O)(O)OP(=O)(O)O)O2)c(=O)[nH]c1=O`, for which the inhibition result in assay [2] was “Active”.
With `Nc1ccn([C@H]2C[C@H](O)[C@@H](CO)O2)c(=O)n1`, the inhibition was determined as 24% in assay [10] and 10% in assay [11].
Regarding `Nc1nc(=O)n([C@H]2C[C@H](O)[C@@H](CO)O2)cc1I`, the inhibition in [5] was determined as 64%.
Turning to `CCNc1ccn([C@H]2C[C@H](O)[C@@H](CO)O2)c(=O)n1`, the inhibition in assay [12] was 38%; in assay [13], 24%.
Turning to `Nc1ccn([C@H]2C[C@H](O)[C@@H](COP(=O)(O)OP(=O)(O)OP(=O)(O)O)O2)c(=O)n1`, the inhibition in [14] worked out at 27%; in assay [15], 15%; in assay [16], 82%.
Take `CCn1c(=O)c(C)cn([C@H]2C[C@H](O)[C@@H](CO)O2)c1=O`: the inhibition stood at 26% in [17] and 13% in [18].
`O=c1ccn([C@H]2C[C@H](O)[C@@H](CO)O2)c(=O)[nH]1`: the inhibition was 59% in [17] and 38% in assay [18].
